ChEMBL document CHEMBL1156555, “Synthesis and anti-inflammatory activity of 2-aryloxy methyl oxazolines” (Bioorg Med Chem Lett, 2008)
Blank lines part the entries; values can stand above or below the compound they belong to.

Key:
[1] = system: Rattus norvegicus; assay: Antiinflammatory activity in po dosed albino rat assessed as inhibition of carrageenan-induced paw edema administered 30 mins prior to challenge; type: functional
[2] = system: Rattus norvegicus; assay: Toxic ulcerogenic effect in albino rat assessed as incidence of hyperemia at 200 mg/kg, po; type: toxicity, organism-based; set-up: dose 200 mg/kg, route oral; conditions: in vivo
Procedure, shortened: (§1)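 Rats (200–230 g) in groups of 10 were fasted 24 h, then given the compound orally. They were killed 5 h after dosing. Stomach and small intestine were examined under a microscope for hyperemia, epithelial shedding, petechiae, frank haemorrhage, and erosion or ulceration with or without perforation. Any of these criteria counted as ulcerogenic.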

[3] = system: Rattus norvegicus; assay: Toxic ulcerogenic effect in albino rat assessed as incidence of hyperemia at 400 mg/kg, po; type: toxicity, organism-based; set-up: dose 400 mg/kg, route oral; conditions: in vivo; procedure, shortened: as §1
[4] = Acute toxicity in albino rat assessed as mortality after 24 hrs; type: organism-based; conditions: in vivo, read-out: ALD50
Procedure, shortened: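 Albino rats (200–230 g), groups of 10, given test compounds intraperitoneally at several dose levels. Percent mortality per group recorded 24 h after dosing. ALD50 calculated from the mortality data by a previously described method.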

[5] = system: Rattus norvegicus; assay: Antiinflammatory activity in albino rat assessed as inhibition of carrageenan-induced paw edema at 80 mg/kg, po administered 30 mins prior to challenge relative to control; type: functional
Procedure, shortened: (§2)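 Groups of five rats (200–230 g) were dosed orally. After 30 min, 0.2 ml of 1% carrageenan in 0.9% NaCl was injected subcutaneously into the hind-paw plantar aponeurosis. Paw volume was read by water plethysmometer before and at 3 h. % inhibition = (1 − vt/vc) × 100, using mean relative oedema changes against five carrageenan-only controls.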

[6] = system: Rattus norvegicus; assay: Toxic ulcerogenic effect in albino rat assessed as incidence of hyperemia at 100 mg/kg, po; type: toxicity, organism-based; set-up: dose 100 mg/kg, route oral; conditions: in vivo; procedure, shortened: as §1
[7] = system: Rattus norvegicus; assay: Antiinflammatory activity in albino rat assessed as inhibition of carrageenan-induced paw edema at 20 mg/kg, po administered 30 mins prior to challenge relative to control; type: functional; procedure, shortened: as §2
[8] = system: Rattus norvegicus; assay: Toxic ulcerogenic effect in albino rat assessed as incidence of ulcer at 100 mg/kg, po; type: toxicity, organism-based; set-up: dose 100 mg/kg, route oral; conditions: in vivo; procedure, shortened: as §1
[9] = system: Rattus norvegicus; assay: Toxic ulcerogenic effect in albino rat assessed as incidence of ulcer at 200 mg/kg, po; type: toxicity, organism-based; set-up: dose 200 mg/kg, route oral; conditions: in vivo; procedure, shortened: as §1
[10] = system: Rattus norvegicus; assay: Antiinflammatory activity in albino rat assessed as inhibition of carrageenan-induced paw edema at 40 mg/kg, po administered 30 mins prior to challenge relative to control; type: functional; procedure, shortened: as §2
[11] = system: Rattus norvegicus; assay: Toxic ulcerogenic effect in albino rat assessed as incidence of ulcer at 400 mg/kg, po; type: toxicity, organism-based; set-up: dose 400 mg/kg, route oral; conditions: in vivo; procedure, shortened: as §1
[12] = species on record: Oryctolagus cuniculus; assay: Inhibition of cyclooxygenase in rabbit colon microsomes assessed as reduction in conversion of arachidonic acid to PGE2 at 10 uM by liquid scintillation spectrometry relative to control
Procedure, shortened: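 Rabbit distal colon mucosa (2–3 g) was homogenized in 0.1 M Tris pH 8.0, and the microsomal pellet was used fresh. Microsomes were incubated with the test agent for 10 min at 37 °C in Tris-HCl pH 8.0 with 2 mM reduced glutathione, L-tryptophan and hematin. Products were separated by isocratic HPLC (150 mM orthophosphoric acid pH 3.5, 30% acetonitrile; UV 214 nm), and PGE2-co-eluting radioactivity was counted by liquid scintillation.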

Structure (SMILES): Clc1ccc(OCC2=NCCO2)cc1
ED50 [1]: 51.2 mg/kg | Activity [2]: 60% | Activity [3]: 90% | LD50 at 24 h [4]: > 1000 mg/kg | inhibition in vivo at 80 mg/kg [5]: 94.1% | Activity [6]: 30% | inhibition in vivo at 20 mg/kg [7]: 30.3% | Activity [8]: 10% | Activity [9]: 20% | inhibition in vivo at 40 mg/kg [10]: 48.2% | Activity [11]: 12%

inhibition [12]: 60%
Structure (SMILES): CCCCC1C(=O)N(c2ccccc2)N(c2ccccc2)C1=O [PHENYLBUTAZONE]
Activity [2]: 60% | Activity [3]: 90% | inhibition in vivo at 80 mg/kg [5]: 57.2% | Activity [6]: 30% | inhibition in vivo at 20 mg/kg [7]: 31.3% | Activity [8]: 30% | Activity [9]: 60% | inhibition in vivo at 40 mg/kg [10]: 35.5% | Activity [11]: 90%

Structure (SMILES): Cc1ccccc1OCC1=NCCO1
ED50 [1]: 78.3 mg/kg | Activity [2]: 60% | Activity [3]: 100% | LD50 at 24 h [4]: > 1000 mg/kg | inhibition in vivo at 80 mg/kg [5]: 55.3% | Activity [6]: 40% | inhibition in vivo at 20 mg/kg [7]: 3.1% | Activity [8]: 10% | inhibition [12]: 20% | Activity [9]: 20% | inhibition in vivo at 40 mg/kg [10]: 29.5% | Activity [11]: 40%

Structure (SMILES): Fc1ccc(OCC2=NCCO2)cc1
ED50 [1]: 75.5 mg/kg | Activity [2]: 40% | Activity [3]: 50% | LD50 at 24 h [4]: > 1000 mg/kg | inhibition in vivo at 80 mg/kg [5]: 40.5% | Activity [6]: 25% | inhibition in vivo at 20 mg/kg [7]: 18.5% | Activity [8]: 50% | Activity [9]: 25% | inhibition in vivo at 40 mg/kg [10]: 30.2% | Activity [11]: 75%

Structure (SMILES): O=[N+]([O-])c1ccc(OCC2=NCCO2)cc1
ED50 [1]: 60.5 mg/kg | Activity [2]: 70% | Activity [3]: 100% | LD50 at 24 h [4]: > 1000 mg/kg | inhibition in vivo at 80 mg/kg [5]: 77.1% | Activity [6]: 50% | inhibition in vivo at 20 mg/kg [7]: 29.2% | Activity [8]: 10% | inhibition [12]: 85% | Activity [9]: 15% | inhibition in vivo at 40 mg/kg [10]: 30.4% | Activity [11]: 20%

Structure (SMILES): Cc1cccc(OCC2=NCCO2)c1
ED50 [1]: 76.2 mg/kg | Activity [2]: 70% | Activity [3]: 90% | LD50 at 24 h [4]: > 1000 mg/kg | inhibition in vivo at 80 mg/kg [5]: 64.1% | Activity [6]: 50% | inhibition in vivo at 20 mg/kg [7]: 16.6% | Activity [8]: 15% | inhibition [12]: 70% | Activity [9]: 20% | inhibition in vivo at 40 mg/kg [10]: 44.6% | Activity [11]: 25%

Structure (SMILES): Cc1cc(OCC2=NCCO2)ccc1Cl
ED50 [1]: 60.2 mg/kg | Activity [2]: 70% | Activity [3]: 100% | LD50 at 24 h [4]: > 1000 mg/kg | inhibition in vivo at 80 mg/kg [5]: 77.1% | Activity [6]: 50% | inhibition in vivo at 20 mg/kg [7]: 22.2% | Activity [8]: 20% | inhibition [12]: 87% | Activity [9]: 30% | inhibition in vivo at 40 mg/kg [10]: 45.4% | Activity [11]: 40%

Structure (SMILES): Brc1ccccc1OCC1=NCCO1
ED50 [1]: 62.5 mg/kg | Activity [2]: 90% | Activity [3]: 100% | LD50 at 24 h [4]: > 1000 mg/kg | inhibition in vivo at 80 mg/kg [5]: 62.8% | Activity [6]: 70% | inhibition in vivo at 20 mg/kg [7]: 20.1% | Activity [8]: 10% | inhibition [12]: 40% | Activity [9]: 20% | inhibition in vivo at 40 mg/kg [10]: 29.1% | Activity [11]: 40%
